Bioassay records deposited in PubChem BioAssay by Johns Hopkins Ion Channel Center.
RGS4 pot – RGS4 potentiation or activation; B-score at 10 µM; 310,000 tested, 0.92% active; HEK293 M3R/inducible RGS4, carbachol calcium flux Fluo4; hits give low values;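 active = B-score of the integrated calcium signal more than 4 SD below the library mean, with starting fluorescence not abnormally high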;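 note: negative B-score means reduced calcium response which marks RGS4 activation or potentiation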
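Assay system: Inducible-RGS4 HEK293 cells carrying M3 receptor | Schedule: Compound preincubation 20 min at room temperature before agonist | Signal: Kinetic calcium fluorescence imaging with Fluo4-AM dye, 2 µM | Read-out basis: B score from integrated fluorescence ratio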
MrgX1 ag – human MrgX1 receptor agonism, primary screen; MrgX1-HEK293 cells, Fluo-4 calcium fluorescence, agonist mode; hits give high values; B-score at 10 µM; 310,000 tested, 0.44% active; AID 588627;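 active = calcium response B-score plate-corrected fluorescence ratio at least 3 library SD, with starting fluorescence B-score inside 5 SD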
Target sequence (Q96LB2 whole entry, looked up): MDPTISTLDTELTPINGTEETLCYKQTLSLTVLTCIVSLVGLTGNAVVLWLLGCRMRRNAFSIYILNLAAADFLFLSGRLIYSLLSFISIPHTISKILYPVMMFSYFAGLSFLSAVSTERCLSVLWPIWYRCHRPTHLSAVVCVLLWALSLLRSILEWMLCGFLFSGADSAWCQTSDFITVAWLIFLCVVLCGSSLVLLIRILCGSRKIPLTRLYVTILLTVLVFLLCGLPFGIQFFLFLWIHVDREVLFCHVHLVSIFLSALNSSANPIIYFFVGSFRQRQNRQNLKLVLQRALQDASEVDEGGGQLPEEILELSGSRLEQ
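System: HEK293 cells stably expressing human MrgX1 receptor; Dosing: test compound in the initial addition of three; Schedule: overnight plating, then 30 min 37 °C plus 30 min room-temperature dye loading; Detection: kinetic calcium dye fluorescence, Fluo-4 NW; Controls: per-plate positive and negative controls for Z′ factor.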
MrgX1 allo act – human MrgX1 positive allosteric modulation, primary screen; MrgX1-HEK293, Fluo-4 calcium flux, FDSS; hits give high values; B-score at 10 µM; 310,000 tested, 0.63% active; AID 588675;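 active = plate-corrected calcium response at least 3 library SD above typical, normal starting fluorescence, not activating the receptor alone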;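 note: compound read alongside a low EC10 to EC30 dose of BAM8-22 agonist; peak minus trough fluorescence over baseline measured at the second addition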
MrgX1 antagonist – blocks BAM8-22 activation of human MrgX1 receptor. Q96LB2. MRGX1-HEK293 calcium flux, Fluo-4, BAM8-22 antagonism; hits give low values. B-score at 10 µM. 310,000 tested, 1.3% active;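 active = calcium-response B-score plate-corrected more than 3 library SD below zero, starting fluorescence within 5 deviations, no agonist response on first addition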;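 note: peak minus trough fluorescence over baseline after final BAM8-22 challenge near maximal dose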
RGS4 block – human RGS4 inhibition; 310,000 tested, 0.45% active; P49798; B-score at 10 µM; HEK293 M3R/RGS4 inducible, Fluo-4 calcium flux; hits give high values; triggered by carbachol at its EC20;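 active = B-score, a plate-corrected calcium signal, over three deviations above library mean, with baseline fluorescence within five deviations of library mean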;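 note: RGS4 expression induced by doxycycline in cells with stable M3 receptor; B-score is computed from the integrated fluorescence ratio over baseline after carbachol; higher B-score means a larger calcium signal and so more RGS4 inhibition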
Target sequence (P49798 whole entry, looked up): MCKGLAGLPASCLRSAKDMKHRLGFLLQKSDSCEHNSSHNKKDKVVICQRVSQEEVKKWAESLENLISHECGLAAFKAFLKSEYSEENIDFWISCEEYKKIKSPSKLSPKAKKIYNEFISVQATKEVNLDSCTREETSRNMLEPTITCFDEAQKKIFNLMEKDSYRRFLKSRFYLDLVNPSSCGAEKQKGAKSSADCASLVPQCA
The depositor's hits bear a star; i = inactive; . = no result shown. A selection: hits, their analogues and other compounds. The true share with any hit is near 3.5%.

SMILES	RGS4 pot	MrgX1 ag	MrgX1 allo act	MrgX1 antagonist	RGS4 block
CC(Cc1ccccc1)N1Cc2ccccc2C1 (configuration not stated)	i	i	i	i	i
COc1ccc(OCC#CCN2CCC(C)CC2)cc1	i	i	i	i	i
Cn1cccc1/C=C1/C(=O)NC(=O)N(Cc2ccccc2)C1=O	i	i	i	i	i
Cc1ccccc1-n1c(-c2ccc([N+](=O)[O-])cc2)nc2ccccc2c1=O	-10.1*	i	i	i	i
Cc1ccc(NP(=O)(Oc2ccccc2F)Oc2ccccc2F)cc1	i	i	i	-6.72*	i
C=C1C(=O)O[C@H]2C[C@@H](C)[C@@H]3C=CC(=O)[C@@]3(C)C[C@H]12	i	i	i	i	6.29*
CC1=Nc2ccccc2/C1=C/c1c(O)[nH]c(=O)[nH]c1=O	i	i	i	i	i
CN1Cc2cccnc2N(C)Cc2cc(Cl)ccc21	i	i	i	i	i
CCC1(OC(=O)c2ccccc2)CC(C)N(C)CC1C (configuration not stated)	i	i	i	i	i
C[N+]12CCC(CC1)C(C(O)(c1ccccc1)c1cccs1)C2 (configuration not stated)	-7.73*	i	i	i	i
CCCC(C)C1(CC)C(=O)NC(=Nc2ccc(OC)cc2)NC1=O (configuration not stated)	i	i	i	i	i
COc1cccc(OP(=O)(Nc2ccccc2)Oc2cccc(OC)c2)c1	-9.89*	i	i	i	i
CC(N)Cc1ccccc1Sc1ccc(O)cc1 (configuration not stated)	i	i	i	i	i
NC(N)=N/N=C/c1ccc(N(c2ccccc2)c2ccccc2)cc1	-8.3*	i	i	i	i
CCN(CC)c1ccc(/C=N/c2sc3c(c2C#N)C2CCN3CC2)c(O)c1	.	i	16.7*	i	.
CCOc1cc2c(cc1OCC)-n1cccc1C(c1ccc(C(C)C)cc1)NC2 (configuration not stated)	i	i	i	-5.22*	i
CCC1=CCN(CCc2c(C)[nH]c3ccccc23)CC1	i	i	i	i	i
COc1ccc(CC(C)NCCc2ccc(OC)c(OC)c2)cc1 (configuration not stated)	i	i	i	i	i
COCCOC(=O)C1=C(N)Oc2c(c(=O)oc3ccccc23)[C@@]12C(=O)Nc1ccccc12	i	i	i	i	i
Cc1cccc(N=Nc2ccc(N(C)C)cc2)c1	i	i	i	i	i
O=C(O)C(O)(c1ccccc1)C1CCCCC1 (configuration not stated)	i	i	i	i	i
Cc1ccnc(NS(=O)(=O)c2ccc(N=Cc3c(O)n(C)c(=O)n(C)c3=O)cc2)n1	i	i	6.59*	i	i
C=C(C=O)C[C@@H]1C[C@H](O)C2OC3C[C@]4(C)OC5/C=C\CC6OC7C(CC=CCC6OC5CCCC4OC3CC2O1)OC1CC2OC3CC(=O)OC3C[C@@H](C)C[C@@]2(C)OC1C[C@@H]7C (some centres not stated)	-9.74*	.	.	.	i
CC(C)(C)n1c(O)c(C=Nc2ccc3c(c2)CCC3)c(=O)[nH]c1=O	-7.11*	i	i	i	i
CCN(CC)c1ccc(/C=C2/C(=O)NC(=O)N(CC3CCCO3)C2=O)cc1 (configuration not stated)	i	i	i	-4.55*	i
SMILES	RGS4 pot	MrgX1 ag	MrgX1 allo act	MrgX1 antagonist	RGS4 block
CCOC(C(=O)OCCC[N+](C)(CC)CC)(c1ccccc1)c1ccccc1	-8.71*	i	i	i	i
CC(C)=CCc1c(O)cc2c(c1O)C(=O)CC(c1ccc(O)cc1)O2 (configuration not stated)	-7.18*	i	i	i	i
CC(=O)OC1CC[C@@]2(C)C(=CC(=O)C3C4CCC(OC(C)=O)[C@@]4(C)CCC32)C1 (some centres not stated)	i	i	i	i	i
CCOP(=O)(OCC)C(Cc1ccccc1)NC(C)=O (configuration not stated)	i	i	i	i	i
Cc1ccccc1-[n+]1c(-c2ccccc2)cc(-c2ccccc2)cc1-c1ccccc1	-8.86*	i	i	-7.33*	i
CC(=O)c1ccc2c(c1)C1C(Cl)C(Sc3ccccc3[N+](=O)[O-])CC1C(c1ccccc1[N+](=O)[O-])N2 (configuration not stated)	-7.89*	i	i	i	i
O=P(C(=Nc1ccc(Cl)cc1)N1CCOCC1)(N1CCOCC1)N1CCOCC1	.	i	i	i	.
O=C(Nc1cccc(Cl)c1)OC1CN2CCC1CC2 (configuration not stated)	i	i	i	i	i
O=c1[nH]c(O)c(N=Nc2ccc(SC(F)F)cc2)c(=O)[nH]1	i	i	13.2*	i	i
COc1cccc(C(=O)C2CCCN(C3CCOCC3)C2)c1 (configuration not stated)	i	i	i	i	i
CCN1CCN(CC(c2ccccc2)c2ccccc2)CC1	-7.02*	i	i	i	i
C=C1C(=O)O[C@H]2[C@H]1[C@H](OC(=O)CC(=O)O[C@@H]1C[C@@H](C)[C@@H]3C=CC(=O)[C@@]3(C)[C@H]3OC(=O)C(=C)[C@H]13)C[C@@H](C)[C@H]1C=CC(=O)[C@]12C	i	i	i	i	i
Cc1cc([N+](=O)[O-])c2ccccc2[n+]1[O-]	i	i	i	i	i
COc1ccc(O)c(CN2CCCC(C(=O)c3ccccc3SC)C2)c1 (configuration not stated)	i	i	i	i	i
O=C(c1cccn2c(=O)c3cc(Br)ccc3nc12)N1CCC2(CC1)OCCO2	i	i	i	i	i
CCOC(=O)c1ccc(-[n+]2c(-c3ccccc3)cc(-c3ccccc3)cc2-c2ccccc2)cc1	i	27.7*	i	i	i
[O-]c1ccccc1-[n+]1c(-c2ccccc2)cc(-c2ccccc2)cc1-c1ccccc1	i	i	8.34*	i	i
CCOP(=O)(OCC)c1cccc(OP(=O)(c2cccc([N+](=O)[O-])c2)c2cccc([N+](=O)[O-])c2)c1	i	i	i	i	i
CC1(C)NCCN2C(=O)CSC21 (configuration not stated)	i	i	i	i	i
Cc1ccc(S(=O)(=O)NC(Cc2cnc[nH]2)C(=O)O)cc1 (configuration not stated)	i	i	i	i	i
O=P(Nc1cccnc1)(Oc1ccccc1Cl)Oc1ccccc1Cl	-8.41*	i	i	i	i
